Data set [1] in a line: Intrinsic clearance in human liver microsomes was determined. In kind it is ADME, Microsome. As to conditions: read-out: Clearance. A digest of the protocol: (§1)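 Pooled liver microsomes at 0.15 mg/mL protein, compound at 1 µM, in 100 mM phosphate buffer pH 7.4 with 5 mM MgCl2, 1 mM EDTA, 0.35 mg/mL albumin and alamethicin, at 37°C. Started with final 4 mM UDPGA plus 1 mM NADPH and stopped at 5 and 20 min with ACN containing 0.02% FA. Single incubations, clearance in µL/min/mg.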

Data set [2] can be described thus: Intrinsic clearance in rat liver microsomes was determined. The following applies: read-out: Clearance. In kind it is ADME, Microsome. A digest of the protocol:
as §1

Data set [3] concerns the target T1, Intercellular adhesion molecule (ICAM-1), Integrin alpha-L/beta-2 (Homo sapiens, UniProt P05107+P20701). The experiment in a line: Inhibition of HUT78 cell adhesion to immobilized ICAM-1 protein. In kind it is functional, cell-based.
The target of data set [4] is T1, Intercellular adhesion molecule (ICAM-1), Integrin alpha-L/beta-2. Put plainly: In vitro inhibition of recombinant ICAM-1 binding to purified immobilized LFA-1 using cell-free assay. In kind it is functional.
The subject of data set [5] is Mus musculus. The experiment in a line: Anti-inflammatory activity against murine model of allergic contact dermatitis (mACD) after single oral administration (1 mg/kg) (in vivo). In kind it is functional. A digest of the protocol: (§2)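 Oxazolone-sensitized mice, eight per group, challenged with 10 µL of 2.0% oxazolone on the inner surface of the right ear; unchallenged left ear served as control. Single oral dose of compound given 2 h after challenge. Ear weight difference at 24 h used as swelling measure. Result is % inhibition versus vehicle controls, mean ± SEM, ANOVA/Dunnett or H/U-test.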

In data set [6] the test system is Mus musculus. Put plainly: Anti-inflammatory activity against murine model of allergic contact dermatitis (mACD) after single oral administration (0.1 mg/kg) (in vivo). In kind it is functional. A digest of the protocol:
as §2

A value given as a limit tells only on which side of the number the result lay.

What is called IC50 is the concentration that inhibits the measured activity by half. One may read the Inhibition as the drop in the measured response relative to a control, in per cent.

T1 sequence (P20701 whole entry): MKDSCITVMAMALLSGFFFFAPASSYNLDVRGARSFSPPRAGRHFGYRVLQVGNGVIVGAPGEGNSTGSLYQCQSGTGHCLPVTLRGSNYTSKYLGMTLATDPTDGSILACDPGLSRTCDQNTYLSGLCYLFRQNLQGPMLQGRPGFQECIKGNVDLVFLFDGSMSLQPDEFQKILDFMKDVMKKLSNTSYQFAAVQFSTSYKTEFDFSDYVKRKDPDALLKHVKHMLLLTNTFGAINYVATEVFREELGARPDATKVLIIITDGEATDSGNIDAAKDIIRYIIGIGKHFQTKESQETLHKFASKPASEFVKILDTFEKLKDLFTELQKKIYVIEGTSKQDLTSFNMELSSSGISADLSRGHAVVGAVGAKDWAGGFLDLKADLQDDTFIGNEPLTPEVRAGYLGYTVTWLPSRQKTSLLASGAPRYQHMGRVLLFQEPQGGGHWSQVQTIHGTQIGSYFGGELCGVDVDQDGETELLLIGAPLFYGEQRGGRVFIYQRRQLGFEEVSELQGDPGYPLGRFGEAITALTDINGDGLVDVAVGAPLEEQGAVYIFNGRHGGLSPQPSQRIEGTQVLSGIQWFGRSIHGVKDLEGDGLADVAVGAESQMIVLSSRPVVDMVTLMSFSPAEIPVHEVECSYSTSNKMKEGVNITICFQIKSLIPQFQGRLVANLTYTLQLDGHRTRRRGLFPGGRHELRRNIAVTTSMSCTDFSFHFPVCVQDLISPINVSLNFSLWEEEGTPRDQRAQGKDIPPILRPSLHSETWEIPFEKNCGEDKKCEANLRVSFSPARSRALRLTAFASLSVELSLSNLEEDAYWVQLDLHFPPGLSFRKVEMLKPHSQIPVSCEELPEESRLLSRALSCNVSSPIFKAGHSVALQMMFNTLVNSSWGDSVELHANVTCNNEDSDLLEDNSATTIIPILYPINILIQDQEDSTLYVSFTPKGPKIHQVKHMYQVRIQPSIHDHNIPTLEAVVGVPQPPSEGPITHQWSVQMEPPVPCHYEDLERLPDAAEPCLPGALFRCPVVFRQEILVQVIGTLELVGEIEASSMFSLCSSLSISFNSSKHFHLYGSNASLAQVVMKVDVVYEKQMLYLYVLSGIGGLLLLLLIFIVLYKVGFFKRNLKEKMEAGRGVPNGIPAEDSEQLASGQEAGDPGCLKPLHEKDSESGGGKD
T1 sequence (P05362 whole entry, further chain): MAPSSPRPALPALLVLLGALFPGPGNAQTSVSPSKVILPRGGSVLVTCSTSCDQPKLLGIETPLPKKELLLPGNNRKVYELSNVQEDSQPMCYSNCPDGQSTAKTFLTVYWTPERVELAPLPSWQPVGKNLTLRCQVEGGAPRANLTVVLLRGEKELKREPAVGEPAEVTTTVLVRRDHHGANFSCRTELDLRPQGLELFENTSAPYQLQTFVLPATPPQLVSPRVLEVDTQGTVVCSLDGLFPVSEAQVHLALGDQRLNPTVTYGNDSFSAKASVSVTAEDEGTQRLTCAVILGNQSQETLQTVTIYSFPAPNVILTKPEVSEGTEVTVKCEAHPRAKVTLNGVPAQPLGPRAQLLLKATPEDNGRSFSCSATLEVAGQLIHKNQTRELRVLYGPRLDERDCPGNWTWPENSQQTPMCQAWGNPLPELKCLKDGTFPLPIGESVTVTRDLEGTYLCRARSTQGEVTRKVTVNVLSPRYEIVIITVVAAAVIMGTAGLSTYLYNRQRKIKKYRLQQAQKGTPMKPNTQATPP
T1 sequence (P05107 whole entry): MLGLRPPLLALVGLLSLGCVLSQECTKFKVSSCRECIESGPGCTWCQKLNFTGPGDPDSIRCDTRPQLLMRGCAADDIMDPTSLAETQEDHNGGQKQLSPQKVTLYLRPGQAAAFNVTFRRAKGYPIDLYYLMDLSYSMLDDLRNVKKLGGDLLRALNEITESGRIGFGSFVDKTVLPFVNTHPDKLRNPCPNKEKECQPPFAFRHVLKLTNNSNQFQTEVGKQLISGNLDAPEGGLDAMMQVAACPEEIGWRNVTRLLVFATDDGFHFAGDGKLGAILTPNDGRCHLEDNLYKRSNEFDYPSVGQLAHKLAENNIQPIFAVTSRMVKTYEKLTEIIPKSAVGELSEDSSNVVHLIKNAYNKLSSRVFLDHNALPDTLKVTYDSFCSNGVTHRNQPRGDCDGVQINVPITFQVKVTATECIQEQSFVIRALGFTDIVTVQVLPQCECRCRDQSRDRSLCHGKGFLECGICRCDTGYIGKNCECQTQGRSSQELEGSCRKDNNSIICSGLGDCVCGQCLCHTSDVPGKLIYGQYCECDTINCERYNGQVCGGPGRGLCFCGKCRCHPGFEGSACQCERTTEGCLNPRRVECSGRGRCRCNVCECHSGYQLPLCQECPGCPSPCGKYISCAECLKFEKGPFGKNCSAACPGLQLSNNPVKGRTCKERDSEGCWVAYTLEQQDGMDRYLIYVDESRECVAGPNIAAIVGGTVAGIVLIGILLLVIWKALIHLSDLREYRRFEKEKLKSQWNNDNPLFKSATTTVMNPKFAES

Take `CC[C@H](C)C(=O)O[C@H]1C[C@@H](C)C=C2C=C[C@H](C)[C@H](CC[C@@H]3C[C@H](CC(=O)NC)N(Cc4ccc(C(=O)O)cc4)C(=O)O3)[C@H]21`: the microsomal CLint in data set [1] turned out to be 205 µL/min/mg; in data set [2] it was 214 µL/min/mg. Also, the IC50 in data set [3] is above 30000 nM; in data set [4] it was 870 nM. The Inhibition in the data set with Mus musculus [5] stood at 21%.
In the case of `CC[C@H](C)C(=O)O[C@H]1C[C@@H](C)C=C2C=C[C@H](C)[C@H](CC[C@@H]3C[C@H](CC(=O)OC)N(CCc4ccc(O)c(OC)c4)C(=O)O3)[C@H]21`, the IC50 in data set [3] came to 20500 nM; in data set [4], 640 nM. Moreover, the Inhibition with Mus musculus [6] came out at 9%; in the data set with Mus musculus [5], 30%.
As to `CC[C@H](C)C(=O)O[C@H]1C[C@@H](C)C=C2C=C[C@H](C)[C@H](CC[C@@H]3C[C@H](CC(=O)NC)N(Cc4ccc(C(C)(C)O)cc4)C(=O)O3)[C@H]21`, the microsomal CLint in data set [1] and in data set [2] was above 500 µL/min/mg in each case. For the same compound, the IC50 in data set [4] worked out at 1500 nM. Also, the Inhibition in the data set on Mus musculus [6] came out at 9%; with Mus musculus [5], 26%.
Consider `CC[C@H](C)C(=O)O[C@H]1C[C@@H](C)C=C2C=C[C@H](C)[C@H](CC[C@@H]3C[C@H](CC(=O)NC)N(CCc4ccc(O)c(OC)c4)C(=O)O3)[C@H]21`, for which the microsomal CLint in data set [1] and in data set [2] was above 500 µL/min/mg throughout. Also, the values for the IC50 in data set [3] and in data set [4] were 9500 nM and 800 nM, respectively. Moreover, the Inhibition in the data set on Mus musculus [6] worked out at 29%; in the data set on Mus musculus [5], 43%.
Turning to `CC[C@H](C)C(=O)O[C@H]1C[C@@H](C)C=C2C=C[C@H](C)[C@H](CC[C@@H]3C[C@H](CC(=O)OC)N(Cc4cccc(OC)c4)C(=O)O3)[C@H]21`, the IC50 in data set [3] came out at 4500 nM; in data set [4], 680 nM. In addition, the Inhibition in the data set with Mus musculus [5] came to 23%.
With `CC[C@H](C)C(=O)O[C@H]1C[C@@H](C)C=C2C=C[C@H](C)[C@H](CC[C@@H]3C[C@H](CC(=O)NC)N(Cc4ccc5c(c4)OC(F)(F)O5)C(=O)O3)[C@H]21`, the results for the microsomal CLint in data set [1] and in data set [2] were above 500 µL/min/mg and 207 µL/min/mg, respectively. For the same compound, the IC50 in data set [3] was 5590 nM; in data set [4] it was 1150 nM. Further, the Inhibition in the data set on Mus musculus [5] amounted to 19%.
Take `CC[C@H](C)C(=O)O[C@H]1C[C@@H](C)C=C2C=C[C@H](C)[C@H](CC[C@@H]3C[C@H](CC(=O)OC)N(Cc4ccc5c(c4)OC(F)(F)O5)C(=O)O3)[C@H]21`: the IC50 in data set [3] and in data set [4] was above 30000 nM in each case. Also, the Inhibition in the data set with Mus musculus [5] was -3%.
Regarding `CC[C@H](C)C(=O)O[C@H]1C[C@@H](C)C=C2C=C[C@H](C)[C@H](CC[C@@H]3C[C@H](CC(=O)OC)N(Cc4ccc(O)c(OC)c4)C(=O)O3)[C@H]21`, the IC50 in data set [3] is 120 nM; in data set [4], 50 nM. For the same compound, the Inhibition was found to be 16% in the data set on Mus musculus [6] and 46% in the data set on Mus musculus [5].
`CC[C@H](C)C(=O)O[C@H]1C[C@@H](C)C=C2C=C[C@H](C)[C@H](CC[C@@H]3C[C@H](CC(=O)NC)N(Cc4ccc(C(=O)NC)cc4)C(=O)O3)[C@H]21`: the microsomal CLint in data set [1] and in data set [2] was above 500 µL/min/mg throughout. For the same compound, the figures for the IC50 in data set [3] and in data set [4] were above 30000 nM and 620 nM, respectively. Also, the figures for the Inhibition with Mus musculus [6] and with Mus musculus [5] were 32% and 26%, respectively.
In the case of `CC[C@H](C)C(=O)O[C@H]1C[C@@H](C)C=C2C=C[C@H](C)[C@H](CC[C@@H]3C[C@H](CC(=O)OC)N(Cc4ccc(C(=O)NC)cc4)C(=O)O3)[C@H]21`, the IC50 was above 30000 nM in data set [3] and 1300 nM in data set [4]. In addition, the Inhibition in the data set with Mus musculus [5] was 8%.
As for `CC[C@H](C)C(=O)O[C@H]1C[C@@H](C)C=C2C=C[C@H](C)[C@H](CC[C@@H]3C[C@H](CC(=O)NC)N(Cc4ccc(O)c(OC)c4)C(=O)O3)[C@H]21`, the microsomal CLint in data set [1] and in data set [2] was above 500 µL/min/mg in each case. Besides, the IC50 was 250 nM in data set [3] and 50 nM in data set [4]. Further, the Inhibition turned out to be 39% in the data set with Mus musculus [6] and 47% with Mus musculus [5].
As for `CC[C@H](C)C(=O)O[C@H]1C[C@@H](C)C=C2C=C[C@H](C)[C@H](CC[C@@H]3C[C@H](CC(=O)NC)N(Cc4ccc5c(c4)OCO5)C(=O)O3)[C@H]21`, the results for the microsomal CLint in data set [1] and in data set [2] were 383 µL/min/mg and 100 µL/min/mg, respectively. Further, the IC50 in data set [3] was 6420 nM; in data set [4], 170 nM. Further, the Inhibition in the data set with Mus musculus [6] is recorded as 28%; in the data set on Mus musculus [5], 29%.
As for `CC[C@H](C)C(=O)O[C@H]1C[C@@H](C)C=C2C=C[C@H](C)[C@H](CC[C@@H]3C[C@H](CC(=O)OC)N(Cc4ccc(C(C)(C)O)cc4)C(=O)O3)[C@H]21`, the IC50 in data set [3] amounted to 7690 nM; in data set [4] it was 3000 nM. For the same compound, the values for the Inhibition in the data set on Mus musculus [6] and in the data set on Mus musculus [5] were 12% and 33%, respectively.
Consider `CC[C@H](C)C(=O)O[C@H]1C[C@@H](C)C=C2C=C[C@H](C)[C@H](CC[C@@H]3C[C@H](CC(=O)OC)N(Cc4ccc5c(c4)OCO5)C(=O)O3)[C@H]21`, for which the IC50 in data set [3] turned out to be 2590 nM; in data set [4], 1000 nM. Further, the Inhibition with Mus musculus [6] came out at 32%; in the data set on Mus musculus [5], 42%.
Consider `CC[C@H](C)C(=O)O[C@H]1C[C@@H](C)C=C2C=C[C@H](C)[C@H](CC[C@@H]3C[C@H](CC(=O)NC)N(Cc4cccc(OC)c4)C(=O)O3)[C@H]21`, for which the microsomal CLint in data set [1] was determined as 55 µL/min/mg; in data set [2] it was 123 µL/min/mg. Further, the results for the IC50 in data set [3] and in data set [4] were 6500 nM and 270 nM, respectively. For the same compound, the Inhibition in the data set on Mus musculus [5] is reported as 21%.
